Test results taken from ChEMBL document CHEMBL2169769, “Synthesis and biological characterization of protease-activated prodrugs of doxazolidine” (J Med Chem, 2012).

Assays:
[1] = test system: MIA PaCa-2; assay: Cytotoxicity against human MIAPaCa2 cells incubated for 24 hrs measured after 5 days in presence of 0.2 U trypsin; type: functional, cell-based
In short: (§1)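 Cells seeded 1000/well, adhered overnight, then serum-free medium with or without plasmin, trypsin, cathepsin B or papain (0.2 U/well), aprotinin (5 µM) or protease inhibitor cocktail (1X). Prodrug 2000–1 nM final, 24 h; then complete medium up to 5 days or control 80% confluence. Formalin fixed, crystal violet, A582; % of control fit to variable-slope sigmoid for IC50.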

[2] = Cytotoxicity against human L3.3 cells incubated for 24 hrs measured after 5 days in presence of 0.2 U human plasmin; type: functional, cell-based; in short: as §1
[3] = species on record: Bos taurus; assay: Activity of bovine trypsin assessed as enzyme specific activity for compound hydrolysis
In short: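 50 µM prodrug incubated at 37 °C with enzyme: trypsin in PBS; papain diluted two-fold in PBS-NAC (PBS + 10 mM N-acetylcysteine), reacted in PBS-NAC pH 6.5. Aliquots quenched in equal volume ethanol, −20 °C ≥2 h, centrifuged; supernatant RP-HPLC at 480 nm for substrate loss and dox gain. Slope of linear fit gives activity; 1 U = 1 µM prodrug hydrolysed per min.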

[4] = test system: MCF7; assay: Cytotoxicity against human MCF7 cells incubated for 24 hrs measured after 5 days; type: functional, cell-based; in short: as §1
[5] = test system: HEK-293T; assay: Cytotoxicity against human HEK293T cells incubated for 24 hrs measured after 5 day; type: cell-based; in short: as §1
[6] = Cytotoxicity against human L3.6PL cells incubated for 24 hrs measured after 5 day; type: functional, cell-based; in short: as §1
[7] = test system: HEK-293T; assay: Cytotoxicity against human HEK293T cells incubated for 24 hrs measured after 5 days in presence of 0.2 U human plasmin; type: cell-based; in short: as §1
[8] = test system: MIA PaCa-2; assay: Drug uptake in human MIAPaCa2 cells increase in compound uptake-induced anthracycline fluorescence in absence of plasmin at 0.5 uM up to 5 hrs by flow cytometry relative to untreated control; type: ADME, cell-based; conditions: mia paca-2, 5 h
In short: (§2)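 MCF-7 or MiaPaCa-2 plated 250,000/well, adhered overnight, switched to serum-free medium with 0.5 µM prodrug alone or plus 0.2 U human plasmin (final) for up to 5 h. Trypsinised cells read by flow cytometry (FL3) for anthracycline fluorescence; mean values expressed as fold over untreated cells.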

[9] = target: Plasminogen (Homo sapiens) (UniProt P00747); assay: Activity of human plasmin assessed as compound hydrolysis measuring enzyme specific activity at 50 uM at pH 7.4 in PBS buffer by RP-HPLC
Plasminogen (Homo sapiens), sequence (P00747 97-580 limits assumed): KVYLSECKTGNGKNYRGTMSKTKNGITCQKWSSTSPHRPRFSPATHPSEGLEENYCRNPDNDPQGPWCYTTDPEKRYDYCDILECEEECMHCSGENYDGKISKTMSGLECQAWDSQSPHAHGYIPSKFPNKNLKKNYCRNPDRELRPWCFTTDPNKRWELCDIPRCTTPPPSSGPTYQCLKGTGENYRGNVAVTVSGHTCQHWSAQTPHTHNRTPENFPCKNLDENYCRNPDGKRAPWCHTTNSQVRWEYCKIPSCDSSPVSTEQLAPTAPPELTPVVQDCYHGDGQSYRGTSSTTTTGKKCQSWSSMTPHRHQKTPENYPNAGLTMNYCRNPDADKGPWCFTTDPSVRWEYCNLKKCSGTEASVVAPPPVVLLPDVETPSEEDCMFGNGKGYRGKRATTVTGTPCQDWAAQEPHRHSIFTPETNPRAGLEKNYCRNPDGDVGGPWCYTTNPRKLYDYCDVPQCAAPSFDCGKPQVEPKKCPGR
Plasminogen (Homo sapiens), sequence (P00747 581-810 limits assumed): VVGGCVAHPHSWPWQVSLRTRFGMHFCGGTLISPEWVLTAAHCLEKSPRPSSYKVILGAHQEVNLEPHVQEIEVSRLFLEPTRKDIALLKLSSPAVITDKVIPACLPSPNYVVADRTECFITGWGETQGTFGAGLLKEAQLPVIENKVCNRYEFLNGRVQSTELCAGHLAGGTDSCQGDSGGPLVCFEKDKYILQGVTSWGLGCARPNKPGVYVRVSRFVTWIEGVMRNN
In short: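 Specific activity from hydrolysis time courses at 37 °C with 50 µM substrate. Plasmin in PBS pH 7.4; cathepsin B diluted two-fold in PBS-NAC, reacted in PBS-NAC (10 mM N-acetylcysteine) pH 6.5. Ethanol-quenched aliquots, protein precipitated at −20 °C, RP-HPLC at 480 nm tracking dox release. Linear least-squares slope used; 1 U = 1 µM substrate hydrolysed per min.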

[10] = test system: MCF7; assay: Cytotoxicity against human MCF7 cells incubated for 24 hrs measured after 5 days in presence of complete protease inhibitor cocktail; type: functional, cell-based; in short: as §1
[11] = test system: MCF7; assay: Cytotoxicity against human MCF7 cells incubated for 24 hrs measured after 5 days in presence of 0.2 U plasmin; type: functional, cell-based; in short: as §1
[12] = test system: MIA PaCa-2; assay: Cytotoxicity against human MIAPaCa2 cells incubated for 24 hrs measured after 5 days; type: functional, cell-based; in short: as §1
[13] = Cytotoxicity against human L3.5.cells incubated for 24 hrs measured after 5 days in presence of 0.2 U human plasmin; type: functional, cell-based; in short: as §1
[14] = test system: MCF7; assay: Cytotoxicity against human MCF7 cells incubated for 24 hrs measured after 5 days in presence of 0.2 U papain; type: functional, cell-based; in short: as §1
[15] = Cytotoxicity against human L3.6PL cells incubated for 24 hrs measured after 5 days in presence of 0.2 U human plasmin; type: functional, cell-based; in short: as §1
[16] = test system: SHP77; assay: Cytotoxicity against doxorubicin-resistant human SHP77 cells incubated for 24 hrs measured after 5 days in presence of 0.2 U human plasmin; type: functional, cell-based; in short: as §1
[17] = test system: MCF7; assay: Cytotoxicity against human MCF7 cells incubated for 24 hrs measured after 5 days in presence of 5 uM aprotinin; type: functional, cell-based; in short: as §1
[18] = test system: SHP77; assay: Cytotoxicity against human doxorubicin-resistant SHP77 cells incubated for 24 hrs measured after 5 days; type: functional, cell-based; in short: as §1
[19] = test system: MIA PaCa-2; assay: Cytotoxicity against human MIAPaCa2 cells incubated for 24 hrs measured after 5 days in presence of 5 uM aprotinin; type: functional, cell-based; in short: as §1
[20] = Cytotoxicity against human L3.5 cells incubated for 24 hrs measured after 5 day; type: functional, cell-based; in short: as §1
[21] = test system: MIA PaCa-2; assay: Drug uptake in human MIAPaCa2 cells increase in compound uptake-induced anthracycline fluorescence in presence of plasmin at 0.5 uM after 4 to 5 hrs by flow cytometry relative to untreated control; type: ADME, cell-based; conditions: mia paca-2, 0.5 µM; in short: as §2
[22] = target: Plasminogen (Homo sapiens) (UniProt P00747); assay: Activity of human plasmin assessed as enzyme catalytic efficiency for compound hydrolysis at 50 uM at pH 7.4 in PBS buffer by RP-HPLC
In short: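 Michaelis-Menten kinetics, substrate 10–400 µM at 37 °C. Plasmin: 0.2 U, PBS pH 7.4, 4 min. Cathepsin B: 0.08 U, PBS-NAC pH 6.5, 20 min. Quenched with equal volume ethanol, −20 °C ≥2 h, centrifuged, supernatant RP-HPLC at 480 nm. Rates (µM/min) fit by non-linear least squares; triplicates.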

COc1cccc2c1C(=O)c1c(O)c3c(c(O)c1C2=O)C[C@@](O)(C(=O)CO)C[C@@H]3O[C@H]1C[C@H]2[C@H](OCN2C(=O)OCc2ccc(NC(=O)[C@H](CCCCN)NC(=O)[C@H](Cc3ccccc3)NC(=O)[C@@H](C)NC(=O)CNC(C)=O)cc2)[C@H](C)O1.O=P(O)(O)O
IC50 [1]: 26.3 nM | IC50 [2]: 3.98 nM | Activity [3]: 4340 U/mg | IC50 [4]: 200 nM | IC50 [5]: 200 nM | IC50 [6]: 316 nM | IC50 [7]: 3.02 nM | fold change (FC) [8]: 2 | Activity [9]: 1940 U/mg | IC50 [10]: 251 nM | IC50 [11]: 26.9 nM | IC50 [12]: 251 nM | IC50 [13]: 2.63 nM | IC50 [14]: 60.3 nM | IC50 [15]: 3.16 nM | IC50 [16]: 29.5 nM | IC50 [17]: 295 nM | IC50 [18]: 1580 nM | IC50 [19]: 282 nM | IC50 [20]: 224 nM | fold change (FC) [21]: 7 | Activity [22]: 1.43 ×10⁴ /M/s
